Reference: ChEMBL document CHEMBL1124018, “Synthesis and pharmacological properties of "soft drug" derivatives related to perhexiline” (J Med Chem, 1988)

Each compound was assayed against T1, Adrenergic receptor alpha-1 (Rattus norvegicus, UniProt P15823+P23944+P43140) (assay: Alpha adrenergic receptor activity in rat aorta).
T1 sequence (P15823 whole entry): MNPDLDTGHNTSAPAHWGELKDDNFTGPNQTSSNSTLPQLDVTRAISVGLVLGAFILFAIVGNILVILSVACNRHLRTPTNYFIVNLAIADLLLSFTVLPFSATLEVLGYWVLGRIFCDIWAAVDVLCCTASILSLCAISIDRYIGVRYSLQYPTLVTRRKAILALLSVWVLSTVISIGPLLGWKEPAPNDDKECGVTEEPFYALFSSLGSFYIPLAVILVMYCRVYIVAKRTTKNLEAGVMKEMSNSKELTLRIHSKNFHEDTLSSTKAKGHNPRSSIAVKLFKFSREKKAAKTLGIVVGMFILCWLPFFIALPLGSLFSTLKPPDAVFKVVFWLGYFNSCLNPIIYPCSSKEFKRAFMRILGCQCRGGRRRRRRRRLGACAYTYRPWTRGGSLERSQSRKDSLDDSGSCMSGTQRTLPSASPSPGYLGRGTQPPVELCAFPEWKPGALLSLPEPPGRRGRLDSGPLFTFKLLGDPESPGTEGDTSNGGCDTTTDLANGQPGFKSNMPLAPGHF
T1 sequence (P23944 whole entry): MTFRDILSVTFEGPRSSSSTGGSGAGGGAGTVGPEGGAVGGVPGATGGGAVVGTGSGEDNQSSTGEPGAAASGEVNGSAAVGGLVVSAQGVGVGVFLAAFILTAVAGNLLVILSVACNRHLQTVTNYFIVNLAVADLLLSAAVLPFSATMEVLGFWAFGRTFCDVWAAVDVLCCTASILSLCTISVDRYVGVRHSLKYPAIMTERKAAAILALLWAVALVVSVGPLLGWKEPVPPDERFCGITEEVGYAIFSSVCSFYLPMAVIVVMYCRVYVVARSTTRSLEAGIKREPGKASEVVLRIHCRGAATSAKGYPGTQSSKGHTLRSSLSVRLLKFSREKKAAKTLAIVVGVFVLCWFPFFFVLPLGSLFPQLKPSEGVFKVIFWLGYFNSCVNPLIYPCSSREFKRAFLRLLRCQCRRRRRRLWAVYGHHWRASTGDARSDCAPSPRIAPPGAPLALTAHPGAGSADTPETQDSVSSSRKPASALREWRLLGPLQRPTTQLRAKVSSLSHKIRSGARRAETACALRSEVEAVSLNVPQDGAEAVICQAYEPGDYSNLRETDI
T1 sequence (P43140 whole entry): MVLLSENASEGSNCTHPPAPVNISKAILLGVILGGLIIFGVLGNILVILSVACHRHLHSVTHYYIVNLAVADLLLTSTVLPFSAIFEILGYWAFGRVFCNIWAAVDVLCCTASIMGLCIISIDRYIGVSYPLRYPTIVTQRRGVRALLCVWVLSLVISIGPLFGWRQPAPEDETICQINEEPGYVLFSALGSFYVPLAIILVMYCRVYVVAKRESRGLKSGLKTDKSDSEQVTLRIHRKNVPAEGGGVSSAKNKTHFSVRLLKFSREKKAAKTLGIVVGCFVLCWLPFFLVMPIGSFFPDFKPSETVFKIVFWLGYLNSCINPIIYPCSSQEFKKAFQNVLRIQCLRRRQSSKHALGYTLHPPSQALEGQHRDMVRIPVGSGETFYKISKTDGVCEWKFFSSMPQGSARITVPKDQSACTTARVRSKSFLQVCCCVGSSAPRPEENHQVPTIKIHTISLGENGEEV
Format: tissue-based
How it was run: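 Rat aortic strips held at 2 g resting tension, stabilized about 1 h. Propranolol 10^-6 M for 30 min to block β-receptors. Isometric contraction recorded. Tissues primed with an agonist level giving 70-80% of maximal response, then washed every 15 min for 60 min. Two cumulative norepinephrine curves (10^-10–10^-7 M), with ascorbic acid 1.13 × 10^-5 M present, run before and after 30 min antagonist preincubation. One antagonist concentration per preparation. Reported as pA2.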
CCN(CC)CCNC(=O)C(c1ccccc1)C1CCCCC1.Cl (stereo not drawn) gave a pA2 of 5.4.
Work on O=C(CNC1CCCCC1)NC(c1ccccc1)C1CCCCC1 (stereo not drawn) yielded a pA2 of 6.5.
In the case of O=C(CCCNC1CCCCC1)NC(c1ccccc1)C1CCCCC1 (stereo not drawn), the pA2 is reported as 5.8.
In the case of NCC(=O)NC(c1ccccc1)C1CCCCC1.O=C(O)/C=C\C(=O)O (stereo not drawn), the pA2 is reported as 4.5.
In the case of CN(C(=O)CNC1CCCCC1)C(c1ccccc1)C1CCCCC1.O=C(O)/C=C\C(=O)O (stereo not drawn), the pA2 is reported as 5.3.
For C1CCC(C(CC2CCCCN2)C2CCCCC2)CC1 (stereo not drawn) [PERHEXILINE], the pA2 was 6.7.
O=C(Cc1c[nH]cn1)NC(c1ccccc1)C1CCCCC1.O=C(O)/C=C\C(=O)O (stereo not drawn) gave a pA2 of 5.3.
In the case of O=C(NCCN1CCOCC1)C(c1ccccc1)C1CCCCC1.O=C(O)C(=O)O (stereo not drawn), the pA2 is reported as 4.5.
For O=C(CCNC1CCCCC1)NC(c1ccccc1)C1CCCCC1 (stereo not drawn), the pA2 was 6.1.
Compound COc1ccc(CCN(C)CC(=O)NC(c2ccccc2)C2CCCCC2)cc1OC.O=C(O)C(=O)O (stereo not drawn) has a pA2 of 6.5.
For O=C(NCCc1ncc[nH]1)C(c1ccccc1)C1CCCCC1.O=C(O)C(=O)O (stereo not drawn), the pA2 was 5.4.
In the case of O=C(NCCNC1CCCCC1)C(c1ccccc1)C1CCCCC1 (stereo not drawn), the pA2 is reported as 6.6.
O=C(NCCN1CCCCC1)C(c1ccccc1)C1CCCCC1.O=C(O)C(=O)O (stereo not drawn) was tested, and the pA2 was 6.
O=C(CCC1=NCCN1)NC(c1ccccc1)C1CCCCC1.O=C(O)C(=O)O (stereo not drawn) showed a pA2 of 5.4.
In the case of O=C(Cc1ncc[nH]1)NC(c1ccccc1)C1CCCCC1.O=C(O)C(=O)O (stereo not drawn), the pA2 is reported as 5.9.
O=C(NCc1c[nH]cn1)C(c1ccccc1)C1CCCCC1.O=C(O)/C=C\C(=O)O (stereo not drawn) gave a pA2 of 4.1.
CCN(CC)CC(=O)NC(c1ccccc1)C1CCCCC1 (stereo not drawn) gave a pA2 of 6.
Work on O=C(NCc1ncc[nH]1)C(c1ccccc1)C1CCCCC1.O=C(O)C(=O)O (stereo not drawn) yielded a pA2 of 5.2.
With O=C(CC1=NCCN1)NC(c1ccccc1)C1CCCCC1.O=C(O)C(=O)O (stereo not drawn) the pA2 was 5.8.
Compound CN(CC(=O)N(C)C(c1ccccc1)C1CCCCC1)C1CCCCC1.O=C(O)/C=C\C(=O)O (stereo not drawn) has a pA2 of 4.5.
With O=C(CNCC1COc2ccccc2O1)NC(c1ccccc1)C1CCCCC1.O=C(O)/C=C\C(=O)O (stereo not drawn) the pA2 was 6.
Cl.O=C(NC1CCCCN1)C(c1ccccc1)C1CCCCC1 (stereo not drawn) gave a pA2 of 5.5.
O=C(NCCC1=NCCN1)C(c1ccccc1)C1CCCCC1.O=C(O)C(=O)O (stereo not drawn) showed a pA2 of 5.7.
For CN(CC(=O)NC(c1ccccc1)C1CCCCC1)C1CCCCC1.O=C(O)/C=C\C(=O)O (stereo not drawn), the pA2 was 6.7.
For CN(CC(=O)NC(c1ccccc1)C1CCCCC1)CC1COc2ccccc2O1.O=C(O)C(=O)O (stereo not drawn), the pA2 was 6.15.
In the case of O=C(CCc1ncc[nH]1)NC(c1ccccc1)C1CCCCC1.O=C(O)C(=O)O (stereo not drawn), the pA2 is reported as 4.2.
COc1ccccc1N1CCN(CCC(=O)NC(c2ccccc2)C2CCCCC2)CC1.O=C(O)/C=C\C(=O)O (stereo not drawn) gave a pA2 of 6.
Compound Cl.O=C(NCC1=NCCN1)C(c1ccccc1)C1CCCCC1 (stereo not drawn) has a pA2 of 6.1.
